Measured values as given in ChEMBL document CHEMBL1147081, “Structure of the deacetylase LpxC bound to the antibiotic CHIR-090: Time-dependent inhibition and specificity in ligand binding” (Proc Natl Acad Sci U S A, 2007).

How the values were obtained:
[1] = target: T1, UDP-3-O-acyl-N-acetylglucosamine deacetylase (Escherichia coli K-12, UniProt P0A725); assay: Inhibition of Escherichia coli LpxC
T1 sequence (P0A725 whole entry): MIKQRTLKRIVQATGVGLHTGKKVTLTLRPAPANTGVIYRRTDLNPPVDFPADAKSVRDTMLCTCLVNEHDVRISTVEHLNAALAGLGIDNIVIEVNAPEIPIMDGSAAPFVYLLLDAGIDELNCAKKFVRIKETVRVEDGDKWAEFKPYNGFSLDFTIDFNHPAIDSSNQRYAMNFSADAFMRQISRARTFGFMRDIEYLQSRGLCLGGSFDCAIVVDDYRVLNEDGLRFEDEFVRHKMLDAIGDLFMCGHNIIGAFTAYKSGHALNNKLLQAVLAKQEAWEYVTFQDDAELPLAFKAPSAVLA

[2] = target: UDP-3-O-acyl-N-acetylglucosamine deacetylase (Rhizobium leguminosarum bv. trifolii (strain WSM1325), UniProt C6ARS9, S214G/W206Q); assay: Inhibition of Rhizobium leguminosarum LpxC W206Q/S214G mutant
Outline: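 Assays used 5 μM UDP-3-O-(R-3-hydroxymyristoyl)-N-acetylglucosamine substrate and varied inhibitor at constant 10% DMSO. An IC50 curve was fit to fractional activity (vi/vo), and Ki was derived with the Cheng–Prusoff relationship.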

[3] = target: UDP-3-O-acyl-N-acetylglucosamine deacetylase (Escherichia coli K-12, UniProt P0A725, G210S/Q202W); assay: Inhibition of Escherichia coli LpxC Q202W/G210S mutant
[4] = Inhibition of Rhizobium leguminosarum LpxC

Sequence of UDP-3-O-acyl-N-acetylglucosamine deacetylase (Rhizobium leguminosarum bv. trifolii (strain WSM1325), UniProt C6ARS9, S214G/W206Q) (C6ARS9 as listed by the source W206Q/S214G): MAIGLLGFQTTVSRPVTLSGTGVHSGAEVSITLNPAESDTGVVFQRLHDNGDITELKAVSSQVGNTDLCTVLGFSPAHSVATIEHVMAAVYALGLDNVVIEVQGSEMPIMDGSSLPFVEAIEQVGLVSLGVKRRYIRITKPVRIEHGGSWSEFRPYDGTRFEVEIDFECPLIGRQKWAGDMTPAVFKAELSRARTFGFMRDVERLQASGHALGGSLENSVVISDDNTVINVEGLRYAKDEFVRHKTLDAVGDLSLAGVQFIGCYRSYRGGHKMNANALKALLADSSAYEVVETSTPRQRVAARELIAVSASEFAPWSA
Sequence of UDP-3-O-acyl-N-acetylglucosamine deacetylase (Escherichia coli K-12, UniProt P0A725, G210S/Q202W) (P0A725 whole entry Q202W/G210S): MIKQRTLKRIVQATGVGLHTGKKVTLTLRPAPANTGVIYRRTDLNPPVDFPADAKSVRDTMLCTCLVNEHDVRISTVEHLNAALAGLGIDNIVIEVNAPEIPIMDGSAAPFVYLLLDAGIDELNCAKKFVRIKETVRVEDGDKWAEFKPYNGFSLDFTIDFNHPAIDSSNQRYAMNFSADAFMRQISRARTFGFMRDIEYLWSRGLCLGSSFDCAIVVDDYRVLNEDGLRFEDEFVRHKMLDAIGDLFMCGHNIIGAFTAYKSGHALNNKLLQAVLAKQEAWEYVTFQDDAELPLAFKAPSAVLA

Row | Structure (SMILES) | Ki [1] [nM] | Ki [2] [nM] | Ki [3] [nM] | Ki [4] [nM]
1 | O=C(NO)[C@@H](Cc1ccc2ccccc2c1)NS(=O)(=O)c1ccc2ccccc2c1 | 69 | 700 | 86 | 5800
2 | CCCc1cc(C2=N[C@@H](C(=O)NO)CO2)cc(OC)c1OC | 53 | 110000 | 340 | 380000
